The source of these data is ChEMBL document CHEMBL5705890, “Antitumor activity of an allosteric inhibitor of centromere-associated protein-E” (Proc Natl Acad Sci U S A, 2010).

Experiment [1] addresses Centromere-associated protein E (Mus musculus, UniProt Q6RT24). Put plainly: Binding affinity to wild-type mouse CENP-E assessed as inhibition constant.
Another experiment has as its target Centromere protein E (Canis lupus familiaris, UniProt A0A8P0P634). Put plainly: Binding affinity to wild-type dog CENP-E assessed as inhibition constant.
In experiment [2] the target is T1, Centromere-associated protein E (Homo sapiens, UniProt Q02224). Put plainly: Binding affinity to wild-type human CENP-E assessed as inhibition constant. Summed up: (§1)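 CENP-E motor domain (residues 2–340, C-terminal 6-his, from E. coli BL21(DE3)) run in MT-stimulated ATPase with 500 μM ATP, 5 μM paclitaxel-stabilized MT, 1 nM enzyme in PEM25 buffer, pH 6.8. Apparent Ki taken from the concentration-response curves with explicit correction for enzyme concentration.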

The target of experiment [3] is T1, Centromere-associated protein E. Put plainly: Competitive-like binding affinity to C-terminal 6-his-tagged CENP-E (2 to 340 residues)(unknown origin) expressed in Escherichia coli BL21(DE3) assessed as apparent inhibition constant in presence of ATP. The following applies: read-out: Ki(app).
For experiment [4], the target named is Centromere-associated protein E (Homo sapiens, UniProt Q02224, I182L/K184T/T183A). Put plainly: Binding affinity to human CENP-E I182L/T183A/K184T mutant assessed as inhibition constant.
The target in experiment [5] is T1, Centromere-associated protein E. Kind of experiment: Inhibition of microtubule-stimulated ATPase activity of C-terminal 6-his-tagged CENP-E (2 to 340 residues)(unknown origin) expressed in Escherichia coli BL21(DE3) in presence of ATP. Summed up: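 Steady-state ATPase of CENP-E motor domain, residues 2–340 with C-terminal 6-His tag, expressed in E. coli BL21(DE3). Run at 1 nM enzyme, 500 μM ATP and 5 μM paclitaxel-stabilized microtubules in PEM25 (25 mM PIPES-K pH 6.8, 2 mM MgCl2, 1 mM EGTA) plus 10 μM paclitaxel. IC50 taken from concentration-response curves.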

The target is the same in experiment [6]. Kind of experiment: Inhibition of ATPase activity of C-terminal 6-his-tagged CENP-E (2 to 340 residues)(unknown origin) expressed in Escherichia coli BL21(DE3) in presence of ATP.
Experiment [7] has the same target. Put plainly: Uncompetitive binding affinity to microtubule-stimulated ATPase activity of C-terminal 6-his-tagged CENP-E (2 to 340 residues)(unknown origin) expressed in Escherichia coli BL21(DE3) assessed as apparent inhibition constant. As to conditions: read-out: Ki(app). The procedure, abridged: as §1
For experiment [8] the target is unchanged. Put plainly: Uncompetitive-like binding affinity to C-terminal 6-his-tagged CENP-E (2 to 340 residues)(unknown origin) expressed in Escherichia coli BL21(DE3) assessed as apparent inhibition constant in presence of ATP. The following applies: read-out: Ki(app).

T1 sequence (Q02224 whole entry, the tested form may be a part): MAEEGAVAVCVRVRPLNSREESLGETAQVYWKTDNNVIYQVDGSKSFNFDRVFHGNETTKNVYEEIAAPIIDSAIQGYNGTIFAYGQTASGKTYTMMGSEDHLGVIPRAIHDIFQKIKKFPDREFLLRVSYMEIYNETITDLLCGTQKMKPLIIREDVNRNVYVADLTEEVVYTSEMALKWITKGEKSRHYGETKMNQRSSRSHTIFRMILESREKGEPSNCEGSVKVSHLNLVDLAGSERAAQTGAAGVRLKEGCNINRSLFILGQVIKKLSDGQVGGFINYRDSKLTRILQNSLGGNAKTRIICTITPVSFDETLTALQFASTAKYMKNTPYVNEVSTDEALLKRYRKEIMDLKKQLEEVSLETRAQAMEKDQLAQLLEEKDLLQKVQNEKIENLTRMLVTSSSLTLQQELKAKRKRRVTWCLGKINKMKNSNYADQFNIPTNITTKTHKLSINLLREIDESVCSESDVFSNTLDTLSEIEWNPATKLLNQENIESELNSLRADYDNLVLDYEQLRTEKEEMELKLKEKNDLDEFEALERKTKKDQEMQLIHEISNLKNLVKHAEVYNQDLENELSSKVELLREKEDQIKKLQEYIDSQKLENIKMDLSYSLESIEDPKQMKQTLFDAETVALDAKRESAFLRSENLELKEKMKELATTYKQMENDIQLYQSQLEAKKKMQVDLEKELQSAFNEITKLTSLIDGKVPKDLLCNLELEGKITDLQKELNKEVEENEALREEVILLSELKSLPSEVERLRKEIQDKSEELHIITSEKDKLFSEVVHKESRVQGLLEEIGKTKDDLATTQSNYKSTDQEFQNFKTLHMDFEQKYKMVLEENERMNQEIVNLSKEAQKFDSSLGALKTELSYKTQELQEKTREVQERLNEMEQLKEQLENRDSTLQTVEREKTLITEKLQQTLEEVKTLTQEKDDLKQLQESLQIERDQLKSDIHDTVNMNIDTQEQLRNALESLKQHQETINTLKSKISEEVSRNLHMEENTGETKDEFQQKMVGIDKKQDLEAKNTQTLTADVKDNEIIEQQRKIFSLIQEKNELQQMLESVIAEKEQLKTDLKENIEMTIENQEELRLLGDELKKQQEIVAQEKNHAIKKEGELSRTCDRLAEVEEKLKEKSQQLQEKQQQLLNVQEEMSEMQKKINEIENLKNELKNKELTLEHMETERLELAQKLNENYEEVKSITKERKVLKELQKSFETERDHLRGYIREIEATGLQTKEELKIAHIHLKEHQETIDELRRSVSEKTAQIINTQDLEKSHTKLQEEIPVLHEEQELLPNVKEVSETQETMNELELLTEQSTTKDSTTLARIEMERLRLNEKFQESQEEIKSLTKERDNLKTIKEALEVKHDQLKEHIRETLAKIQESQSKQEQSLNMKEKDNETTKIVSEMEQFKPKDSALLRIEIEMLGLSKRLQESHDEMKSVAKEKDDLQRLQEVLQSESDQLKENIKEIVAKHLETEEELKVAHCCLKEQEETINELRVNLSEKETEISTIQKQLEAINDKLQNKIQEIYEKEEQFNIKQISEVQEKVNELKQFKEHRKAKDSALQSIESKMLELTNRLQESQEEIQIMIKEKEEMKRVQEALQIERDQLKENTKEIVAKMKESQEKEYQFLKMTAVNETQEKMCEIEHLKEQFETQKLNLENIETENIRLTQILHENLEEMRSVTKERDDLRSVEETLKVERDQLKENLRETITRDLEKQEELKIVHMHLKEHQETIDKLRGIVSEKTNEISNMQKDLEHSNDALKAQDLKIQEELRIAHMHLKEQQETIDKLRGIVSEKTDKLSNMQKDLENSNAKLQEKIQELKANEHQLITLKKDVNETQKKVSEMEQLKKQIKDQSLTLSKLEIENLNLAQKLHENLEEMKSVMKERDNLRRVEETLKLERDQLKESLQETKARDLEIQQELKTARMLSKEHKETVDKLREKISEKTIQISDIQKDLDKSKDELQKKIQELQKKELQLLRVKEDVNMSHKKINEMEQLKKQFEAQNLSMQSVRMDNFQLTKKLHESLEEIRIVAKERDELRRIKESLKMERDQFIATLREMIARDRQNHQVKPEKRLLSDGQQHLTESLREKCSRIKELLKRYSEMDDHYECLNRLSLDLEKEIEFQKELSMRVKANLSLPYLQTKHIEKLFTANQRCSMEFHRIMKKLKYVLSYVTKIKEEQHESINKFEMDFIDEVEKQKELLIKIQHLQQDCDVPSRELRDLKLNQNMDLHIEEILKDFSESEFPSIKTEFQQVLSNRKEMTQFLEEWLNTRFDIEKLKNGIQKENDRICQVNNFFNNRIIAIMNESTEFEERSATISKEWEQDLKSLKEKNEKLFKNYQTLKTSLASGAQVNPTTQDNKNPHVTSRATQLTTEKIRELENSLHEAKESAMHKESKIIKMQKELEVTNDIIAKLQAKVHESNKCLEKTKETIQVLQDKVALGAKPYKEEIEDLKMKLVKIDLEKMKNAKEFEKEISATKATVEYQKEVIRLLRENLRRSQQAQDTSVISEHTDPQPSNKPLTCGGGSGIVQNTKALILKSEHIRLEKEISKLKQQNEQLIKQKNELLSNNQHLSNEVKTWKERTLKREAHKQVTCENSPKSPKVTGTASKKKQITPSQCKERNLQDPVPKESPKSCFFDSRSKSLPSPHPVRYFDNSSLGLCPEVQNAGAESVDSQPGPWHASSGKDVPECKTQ
Sequence of Centromere protein E (A0A8P0P634 whole entry, the tested form may be a part): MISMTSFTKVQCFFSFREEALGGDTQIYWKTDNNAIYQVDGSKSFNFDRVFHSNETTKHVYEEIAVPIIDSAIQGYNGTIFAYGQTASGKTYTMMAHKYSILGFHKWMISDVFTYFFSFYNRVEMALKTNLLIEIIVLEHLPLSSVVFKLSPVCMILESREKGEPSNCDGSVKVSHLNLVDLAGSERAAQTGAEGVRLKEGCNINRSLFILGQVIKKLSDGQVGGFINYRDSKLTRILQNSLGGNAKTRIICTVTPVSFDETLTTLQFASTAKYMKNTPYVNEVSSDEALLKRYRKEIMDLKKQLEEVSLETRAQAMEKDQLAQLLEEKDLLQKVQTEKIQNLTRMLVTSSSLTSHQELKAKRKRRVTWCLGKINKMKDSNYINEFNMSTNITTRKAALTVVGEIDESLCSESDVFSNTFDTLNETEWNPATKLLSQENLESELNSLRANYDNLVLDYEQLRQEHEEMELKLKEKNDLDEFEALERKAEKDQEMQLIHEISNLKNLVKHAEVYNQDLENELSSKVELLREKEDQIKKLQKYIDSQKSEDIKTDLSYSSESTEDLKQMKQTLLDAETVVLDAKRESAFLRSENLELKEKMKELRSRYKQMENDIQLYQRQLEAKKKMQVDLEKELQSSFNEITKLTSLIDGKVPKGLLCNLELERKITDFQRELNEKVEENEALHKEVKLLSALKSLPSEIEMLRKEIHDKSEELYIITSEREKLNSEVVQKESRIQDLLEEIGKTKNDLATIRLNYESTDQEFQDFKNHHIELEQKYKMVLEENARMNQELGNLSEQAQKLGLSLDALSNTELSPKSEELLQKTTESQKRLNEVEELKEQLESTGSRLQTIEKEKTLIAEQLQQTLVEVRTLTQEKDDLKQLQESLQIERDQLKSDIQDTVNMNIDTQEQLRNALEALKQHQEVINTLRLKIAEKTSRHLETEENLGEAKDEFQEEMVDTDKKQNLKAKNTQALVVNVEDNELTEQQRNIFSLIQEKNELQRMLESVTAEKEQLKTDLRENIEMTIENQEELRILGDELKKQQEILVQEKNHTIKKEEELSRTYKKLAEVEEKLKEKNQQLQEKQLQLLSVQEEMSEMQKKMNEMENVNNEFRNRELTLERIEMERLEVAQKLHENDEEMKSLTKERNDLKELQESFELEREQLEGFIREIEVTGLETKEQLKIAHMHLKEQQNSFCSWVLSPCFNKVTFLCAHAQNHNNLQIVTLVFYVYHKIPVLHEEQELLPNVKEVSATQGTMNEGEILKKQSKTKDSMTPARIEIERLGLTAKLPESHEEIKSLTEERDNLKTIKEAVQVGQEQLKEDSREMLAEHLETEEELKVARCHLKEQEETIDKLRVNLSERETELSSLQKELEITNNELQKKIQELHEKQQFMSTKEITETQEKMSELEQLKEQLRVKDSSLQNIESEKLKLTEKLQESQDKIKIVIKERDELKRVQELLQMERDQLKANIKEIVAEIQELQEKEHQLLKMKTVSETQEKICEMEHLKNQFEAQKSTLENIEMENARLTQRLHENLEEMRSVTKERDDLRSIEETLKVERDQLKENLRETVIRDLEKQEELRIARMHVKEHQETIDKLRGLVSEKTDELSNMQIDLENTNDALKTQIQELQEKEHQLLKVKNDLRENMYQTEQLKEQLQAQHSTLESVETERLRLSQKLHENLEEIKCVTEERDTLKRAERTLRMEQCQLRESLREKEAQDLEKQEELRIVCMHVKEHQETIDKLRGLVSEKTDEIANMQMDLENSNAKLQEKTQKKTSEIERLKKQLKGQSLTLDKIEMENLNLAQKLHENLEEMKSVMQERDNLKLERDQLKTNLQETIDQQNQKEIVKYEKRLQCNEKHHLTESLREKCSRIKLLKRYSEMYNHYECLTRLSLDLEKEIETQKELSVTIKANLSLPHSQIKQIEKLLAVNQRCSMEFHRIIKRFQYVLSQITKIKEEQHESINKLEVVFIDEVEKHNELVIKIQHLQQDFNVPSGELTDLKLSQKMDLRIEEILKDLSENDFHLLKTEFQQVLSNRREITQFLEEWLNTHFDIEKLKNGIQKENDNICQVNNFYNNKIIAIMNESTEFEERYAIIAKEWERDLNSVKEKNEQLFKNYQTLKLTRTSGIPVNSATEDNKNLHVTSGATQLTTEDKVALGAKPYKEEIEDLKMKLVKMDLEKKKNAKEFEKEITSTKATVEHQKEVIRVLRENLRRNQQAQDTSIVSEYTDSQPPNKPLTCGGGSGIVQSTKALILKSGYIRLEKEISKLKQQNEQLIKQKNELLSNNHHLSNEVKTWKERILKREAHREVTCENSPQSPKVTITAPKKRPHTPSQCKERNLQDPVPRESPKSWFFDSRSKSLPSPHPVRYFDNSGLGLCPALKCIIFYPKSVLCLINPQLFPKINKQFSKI
Sequence of Centromere-associated protein E (Homo sapiens, UniProt Q02224, I182L/K184T/T183A) (Q02224 whole entry I182L/T183A/K184T, the tested form may be a part): as the sequence (Q02224 whole entry, the tested form may be a part) above, with I182L, T183A, K184T counted along it

One may read the IC50 as the midpoint of a concentration-inhibition curve. As for `CNC(=O)C(Cc1ccc(C(=O)c2ccccc2)cc1)NC(=O)c1ccc(OC(C)C)c(Cl)c1` (stereo not given), the Ki in [1] worked out at 89 nM; at Centromere protein E it was 2.4 nM; in experiment [2] it was 4.2 nM; in [3], 4400 nM; in experiment [4], 73 nM. Also, the IC50 in experiment [5] was determined as 550 nM.
Consider `Cc1cccn2cc(-c3ccc(C[C@@H](CCO)NC(=O)c4ccc(OC(C)C)c(C#N)c4)cc3)nc12`, for which the IC50 in [6] was found to be 7370 nM; in experiment [5], 3.7 nM. The Ki was determined as 4.7 nM in experiment [7] and 4.2 nM in [8].
